# Assay outcomes: PubChem, several laboratories
# An excerpt weighted towards active compounds, which were near 4.5% of everything screened.
# MrgX1 ag: agonists of human MrgX1 receptor, primary screen, HEK293 cells, Fluo-4 calcium flux; Fluo-4 calcium fluorescence, agonist mode; stronger effect = higher value; B-score at 10 µM; 310,000 compounds, 0.44% hits;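 active means calcium response B-score plate-corrected fluorescence ratio at least 3 library SD, with starting fluorescence B-score inside 5 SD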
# Target sequence (Q96LB2 whole entry, looked up): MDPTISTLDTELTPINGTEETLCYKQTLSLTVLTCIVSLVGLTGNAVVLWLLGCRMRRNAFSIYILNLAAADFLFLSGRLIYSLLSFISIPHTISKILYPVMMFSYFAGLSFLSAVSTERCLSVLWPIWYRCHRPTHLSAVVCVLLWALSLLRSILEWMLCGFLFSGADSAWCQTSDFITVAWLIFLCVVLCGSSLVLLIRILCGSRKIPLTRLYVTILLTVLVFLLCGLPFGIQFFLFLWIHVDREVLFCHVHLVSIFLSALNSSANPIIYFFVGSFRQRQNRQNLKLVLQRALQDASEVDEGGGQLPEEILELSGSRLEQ
#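 System: HEK293 cells stably expressing human MrgX1 receptor; Dosing: test compound in the initial addition of three; Schedule: overnight plating, then 30 min 37 °C plus 30 min room-temperature dye loading; Detection: kinetic calcium dye fluorescence, Fluo-4 NW; Controls: per-plate positive and negative controls for Z′ factor.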
# MrgX1 PAM: positive allosteric modulators of MrgX1, primary screen, HEK293 cells, Fluo-4 calcium flux; Mas-related G-protein coupled receptor member X1 (Homo sapiens), Q96LB2; FDSS; stronger effect = higher value; B-score at 10 µM; 310,000 compounds, 0.63% hits;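 active means plate-corrected calcium response at least 3 library SD above typical, normal starting fluorescence, not activating the receptor alone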;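 further: compound read alongside a low EC10 to EC30 dose of BAM8-22 agonist; peak minus trough fluorescence over baseline measured at the second addition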
# RGS4 inh: RGS4 inhibitors, primary screen, cell-based, HEK293 M3R inducible RGS4, calcium flux; Fluo-4 calcium flux; stronger effect = higher value; triggered by carbachol at its EC20; AID 463165, 2010; B-score at 10 µM; 310,000 compounds, 0.45% hits;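 active means B-score, a plate-corrected calcium signal, over three deviations above library mean, with baseline fluorescence within five deviations of library mean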;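 further: RGS4 expression induced by doxycycline in cells with stable M3 receptor; B-score is computed from the integrated fluorescence ratio over baseline after carbachol; higher B-score means a larger calcium signal and so more RGS4 inhibition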
# PHOSPHO1 block: PubChem AID 1565. Phosphoethanolamine/phosphocholine phosphatase (Homo sapiens), Q8TCT1. recombinant PHOSPHO1, absorbance phosphatase assay. inhibition, % at 13.3 µM. 290,000 compounds, 1.1% hits; in the data active means inhibition above about 60%
# Target sequence (Q8TCT1 whole entry, looked up): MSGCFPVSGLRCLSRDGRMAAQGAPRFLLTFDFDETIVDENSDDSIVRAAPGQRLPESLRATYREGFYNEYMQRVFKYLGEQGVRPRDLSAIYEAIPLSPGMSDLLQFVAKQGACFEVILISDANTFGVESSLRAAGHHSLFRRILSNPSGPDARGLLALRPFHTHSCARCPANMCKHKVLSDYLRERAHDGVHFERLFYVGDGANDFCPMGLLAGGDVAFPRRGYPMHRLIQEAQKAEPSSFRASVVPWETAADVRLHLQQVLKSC
# MrgX1 antagonist: antagonists of human MrgX1 receptor, primary screen, HEK293 cells, Fluo-4 calcium flux | BAM8-22 antagonism; stronger effect = lower value | B-score at 10 µM | 310,000 compounds, 1.3% hits | AID 588676, 2011;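 active means calcium-response B-score plate-corrected more than 3 library SD below zero, starting fluorescence within 5 deviations, no agonist response on first addition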;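 further: peak minus trough fluorescence over baseline after final BAM8-22 challenge near maximal dose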
# RGS4 pot: RGS4 potentiators or activators, primary screen, cell-based, HEK293 M3R inducible RGS4, calcium flux; B-score at 10 µM; AID 463111, 2010; carbachol calcium flux Fluo4; stronger effect = lower value; 310,000 compounds, 0.92% hits;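 active means B-score of the integrated calcium signal more than 4 SD below the library mean, with starting fluorescence not abnormally high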;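 further: negative B-score means reduced calcium response which marks RGS4 activation or potentiation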
#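 Material: M3R-expressing HEK293 line, RGS4 induced by doxycycline | Schedule: Overnight RGS4 induction, 30 min dye load 37 °C, 20 min compound RT | Measured by: Fluo4 fluorescence kinetic imaging of calcium | Read-out: Integrated calcium ratio converted to B score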
# RGS4 block valid: enhanced carbachol calcium response, M3R/RGS4 cells, RGS4 inhibitor project, cell-based, validation screen, HEK293 M3R/RGS4, calcium flux | shares compounds with RGS4 inh | carbachol calcium Fluo-4 fluorescence; carbachol added at its EC20; 0 = buffer wells, 100 = carbachol control | calcium response, % at 10 µM | 1,700 compounds, 65% hits | AID 492999, 2010;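 active means duplicate-averaged calcium response above the buffer-only control mean plus 5 SD of those controls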;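 further: integrated fluorescence ratio F max minus min over baseline F0; higher response in RGS4-induced cells means RGS4 inhibition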
# M3R Ca ctr: carbachol calcium response in non-induced M3R cells, confirmation, counter-screen for RGS4 inhibitor project, cell-based, HEK293 M3R; carbachol calcium Fluo-4; submaximal (EC20) carbachol stimulus; buffer wells 0%, carbachol control wells 100%; shares compounds with RGS4 inh; AID 493000, 2010; 1,900 compounds, 20% hits; activity (percent), % at 10 µM; call rule not given here;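 further: RGS4 induction absent so cells express M3R without RGS4; higher means more calcium signal and flags a non-specific hit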
# RGS4 inh ctr2: second counter-screen for RGS4 inhibitors: non-induced cells without carbachol | calcium response (agonist-mode artifact), % at 10 µM | shares compounds with RGS4 inh | 1,900 compounds, 22% hits | HEK293 M3R/RGS4 non-induced, Fluo-4 calcium, no carbachol; normalised: buffer wells 0%, carbachol wells 100%;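 active means duplicate-averaged calcium rise in uninduced cells above buffer wells' mean plus 5 SD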
# Starred values were filed as active, the others as inactive; i = inactive; x = no result shown.
SMILES,MrgX1 ag,MrgX1 PAM,RGS4 inh,PHOSPHO1 block,MrgX1 antagonist,RGS4 pot,RGS4 block valid,M3R Ca ctr,RGS4 inh ctr2
O=C1NN(c2cccc(Br)c2)C(=O)/C1=C\c1ccc(O)cc1,i,i,i,13.7,i,i,x,31.0%*,i
Cc1nn(C)c(C)c1S(=O)(=O)NC1CCCC1,i,i,i,1.5,i,i,x,x,x
COc1ccc(C2C(C#N)=C(N)Oc3c2c(-c2ccccc2)nn3-c2ccccc2)c(OC)c1OC (stereo not drawn),i,i,i,-4.6,i,i,x,i,i
CCOC(=O)C(=CNc1ccc(Cl)cn1)C(=O)OCC,i,i,i,15.7,i,i,x,x,x
COC(=O)c1ccc(C(=O)N2CCCC(CNC(=O)c3ccccc3Cl)C2)cc1 (stereo not drawn),i,i,i,44.9,i,i,x,x,x
CC(=O)OCCn1c(C)[n+](CCOC(C)=O)c2cc(Cl)c(Cl)cc21,i,i,i,6.4,i,i,x,x,x
Cc1sc(NC(=O)CSC2=NCCS2)nc1-c1ccccc1,i,i,i,14.8,i,i,x,x,x
O=[N+]([O-])c1cc(Cl)cc(/C=N/NC(=S)Nc2ccc(S(=O)(=O)N3CCOCC3)cc2)c1O,i,i,i,-129.7,i,i,i,i,i
CCCCC1=CC2=C(c3ccco3)C(=O)C(C)(OC(=O)c3ccc(OC)cc3)C(=O)C2=CN1CCCN(CC)CC (stereo not drawn),i,i,i,22.1,i,i,i,i,i
CC1=Nn2c(nnc2-c2n[nH]c3c2CCC3)SC1,i,i,i,11.4,i,i,x,x,x
O=C1/C(=C/c2ccc(Cl)cc2)SC(=S)N1CCC(=O)N1CCCCC1CCO (stereo not drawn),i,i,i,-0.7,i,i,x,x,x
O=C(c1nnsc1S(=O)c1ccc(Cl)cc1)N1CCOCC1 (stereo not drawn),x,x,7.14*,27.8,x,i,31.0%*,i,23.5%*
COc1cc(C=C2C(=O)OC(c3ccccc3)OC2=O)cc(Br)c1O (stereo not drawn),i,i,i,-9.9,i,i,x,x,x
O=C1C=C(NC2=CC3OC(c4ccccc4)OCC3OC2=O)CCC1 (stereo not drawn),i,i,7.73*,13.5,i,i,35.5%*,i,i
Cc1cccc(N2CCN(C(=O)c3cc4cc(F)ccc4[nH]3)CC2)c1C,i,i,i,23.9,i,i,x,x,x
Cc1cc(C)c(-c2csc(NC(=O)C3=COCCO3)n2)cc1C,i,i,i,x,i,i,x,i,i
Cc1cc(NC(=O)c2c(Cl)c(C)nn2C)no1,i,i,i,-55.2,i,i,x,x,x
Cc1ccc(S(=O)(=O)N2CCN=C2SC(C)c2ccccc2)cc1 (stereo not drawn),i,i,i,37.0,i,i,x,x,x
CCOc1ccc(-n2c(C)cc(/C=C3/C(=N)N4C(=NC3=O)SN=C4S(C)(=O)=O)c2C)cc1,i,i,i,3.3,i,i,x,x,x
Clc1ccc(-c2csc(N/N=C\c3cccnc3)n2)cc1,i,i,i,3.1,i,i,x,65.0%*,i
Cc1ccc(C)c(-c2cc(C(=O)Nc3sc(C)c(C)c3C(N)=O)c3ccccc3n2)c1,i,i,i,13.5,i,i,x,i,7.0%*
COc1ccc(C(=O)c2cn[nH]c2-c2cc(Cl)ccc2O)cc1,i,i,i,5.2,i,i,x,x,x
COCCNC(=S)N(CCCO)Cc1cc2cc3c(cc2[nH]c1=O)OCCO3,i,i,i,8.3,i,i,i,i,i
COc1ccccc1/C=C/C=N/n1c(-c2cc(-c3ccccc3)n[nH]2)n[nH]c1=S,i,i,7.71*,-23.1,i,i,45.0%*,36.0%*,i
OC1(c2ccccc2Cl)NN=C2CCCCCN21 (stereo not drawn),i,i,i,22.8,i,i,x,x,x
SMILES,MrgX1 ag,MrgX1 PAM,RGS4 inh,PHOSPHO1 block,MrgX1 antagonist,RGS4 pot,RGS4 block valid,M3R Ca ctr,RGS4 inh ctr2
Cc1nnc(SCC(=O)c2cc(C)n(-c3c(C)n(C)n(-c4ccccc4)c3=O)c2C)s1,i,i,i,20.8,i,i,x,x,x
O=C(N/N=C/c1cc([N+](=O)[O-])ccc1O)NC12CC3CC(CC(C3)C1)C2,i,i,7.89*,0.6,i,i,12.0%*,i,i
Cc1noc(/C=C/c2cccnc2)c1[N+](=O)[O-],i,i,5.7*,18.7,i,i,18.5%*,i,i
Cc1ccc2cc(CN(C(=O)c3ccco3)c3ccccc3C)c(=O)[nH]c2c1,i,i,i,21.2,i,i,i,i,i
CCOC(=O)CNc1nnc(SCC(=O)OCC)[nH]c1=O,i,i,i,14.1,i,i,x,i,i
CCn1c2ccccc2c2cc(NC(=O)CSc3nnc(-c4cccc(OC)c4)n3N)ccc21,i,i,i,27.7,i,i,x,i,i
O=C(O)CCCN1C(=O)/C(=C\C(Cl)=C\c2ccccc2)SC1=S,i,i,14.8*,43.7,i,i,44.5%*,i,i
O=C(c1ccc(COCC(F)(F)F)o1)N1CCCC1,i,i,5.91*,-43.1,i,i,i,i,i
O=C(CSc1nnc(Nc2ccccc2)s1)NCc1ccco1,i,i,i,24.9,i,i,x,x,x
CCCCC1=CC2=C(c3ccco3)C(=O)C(C)(OC(=O)c3ccc(OC)cc3)C(=O)C2=CN1CCCCO (stereo not drawn),i,i,i,8.9,i,i,i,i,i
O=C(/C=C/c1ccncc1)c1ccc2c(c1)OCCO2,i,i,7.46*,12.9,i,i,32.5%*,i,i
